# An excerpt weighted towards active compounds, which were near 3.7% of everything screened.
# rCAG RNA binder: binders of r(CAG) RNA repeats, primary screen, biochemical, fluorescence. actives 1.3% (n = 370,000). r(CAG) RNA repeat, TO-PRO-1 dye displacement fluorescence. inhibition, % at 3 µM;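 active = inhibition above the plate cutoff, the mean of all test compounds on that plate plus 3 SD, cut at about 35% in these data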;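 also: 0% = DMSO alone and 100% = 100 µM mitoxantrone as full dye displacement; higher means more dye released from RNA so lower well fluorescence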
# TAAR1 antagonist: human TAAR1 antagonists, primary screen, Fluo-8 calcium fluorescence, CHO RD-HGA16 cells; antagonist; inhibition, % at 3 µM; actives 1.5% (n = 360,000); AID 624466, 2012;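 active = inhibition above a per-plate cutoff, the mean inhibition of test compounds on that plate plus 3 SD, cut at about 49% in these data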;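 also: 0% = DMSO plus EC80 beta-PEA response and 100% = DMSO alone without agonist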
# Target sequence (Q96RJ0 whole entry, looked up): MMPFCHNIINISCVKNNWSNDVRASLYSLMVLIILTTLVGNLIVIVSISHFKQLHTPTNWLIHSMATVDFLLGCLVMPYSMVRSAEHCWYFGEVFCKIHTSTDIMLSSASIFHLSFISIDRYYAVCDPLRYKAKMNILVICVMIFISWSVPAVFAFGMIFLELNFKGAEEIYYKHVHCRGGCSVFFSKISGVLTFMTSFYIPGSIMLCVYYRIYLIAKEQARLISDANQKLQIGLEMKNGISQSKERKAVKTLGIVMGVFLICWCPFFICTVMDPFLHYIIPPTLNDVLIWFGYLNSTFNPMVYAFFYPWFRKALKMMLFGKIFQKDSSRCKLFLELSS
#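 test system = CHO RD-HGA16 cells bearing hTAAR1 | replication = singlicate | controls = DMSO-only wells and EC80 β-PEA-stimulated wells | reagent = EC80 β-phenethylamine stimulus | read-out basis = percent inhibition of PEA-evoked calcium signal, max/basal emission ratio | schedule = seeding 17-24 h prior, 75-min 37 °C, 30-min RT dye loading | signal = kinetic Fluo-8 calcium fluorescence measurement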
# NS3 helicase inh: inhibitors of HCV NS3 helicase, primary screen, biochemical, Cy5 molecular beacon fluorescence; Hepatitis C virus NS3 helicase; NS3 helicase DNA unwinding; inhibition, % at 10.9 µM; actives 0.56% (n = 290,000); AID 1800, 2009;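 active = inhibition above the mean of all tested compounds plus 3 SD, set per campaign, cut at about 35% in these data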;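 also: 0% = DMSO wells and 100% = thioflavine S control wells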
#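 System: Hepatitis C virus NS3 helicase domain fragment enzyme | Reagent: Annealed dual-labelled DNA beacon duplex, ATP-started | Compound dosing: 10.9 µM single point, 0.8% DMSO | Incubation: 1 h reaction at 25 °C, ATP-initiated | Technique: Cy5 fluorescence | Evaluation: Percent inhibition from t60/t0 fluorescence ratio | Benchmarks: Low DMSO, high thioflavine S at 110 µM | Replication: Singlicate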
# TAAR1 agonist: human TAAR1 agonists, primary screen, Fluo-8 calcium fluorescence, CHO RD-HGA16 cells. vehicle wells 0%, saturating PEA agonist 100%. activation, % at 3 µM. Trace amine-associated receptor 1 (Homo sapiens), Q96RJ0. actives 0.99% (n = 360,000);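 active = activation above the mean activation of all test compounds in the run plus 3 SD, cut at about 38% in these data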
#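 Test system: RD-HGA16 (CHO) cells co-expressing Gα16 and hTAAR1; dosing: one-point dosing at 3 µM (nominal); timing: 17-24 h seeding, 75 min 37 °C dye, 30 min RT; signal: kinetic Fluo-8 calcium fluorescence; read-out basis: % activation relative to PEA EC100 response; controls: DMSO and PEA EC100; replicates: n 1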
# HCV core dimer: inhibitors of HCV core protein dimerization, primary screen, biochemical, TR-FRET, high-throughput; TR-FRET GST/Flag-core106 dimerization, 1536-well; inhibition, % at 5 µM; actives 0.33% (n = 300,000);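 active = inhibition above the mean of all tested compounds plus 3 SD, set per screening campaign, cut at about 45% in these data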
#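 Material: GST/Flag-tagged HCV core106 proteins. Incubation: 4 h, 22.5 °C incubation. Read-out basis: inhibition (%) from 671 over 617 nm ratio. Measured by: TR-FRET, excitation 340 nm, emission 617 and 671 nm.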
# rCAG binder conf: small molecules binding CAG repeat RNA – biochemical, fluorescence, confirmation; shares compounds with rCAG RNA binder; r(CAG) RNA repeat, TO-PRO-1 dye displacement fluorescence; inhibition, % at 3 µM; actives 70% (n = 4,300); AID 652065, 2013;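 active = inhibition above a per-plate cutoff, the mean inhibition of sample wells plus 3 SD, cut at about 35% in these data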;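 also: loss of TO-PRO-1 fluorescence as compound displaces dye from 1x1 AA loop RNA; 0% = DMSO only wells and 100% = 100 µM mitoxantrone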
# DNA CAG counter: displacement of TO-PRO-1 from CAG DNA duplex, counter-screen for rCAG RNA repeat binder project, biochemical, fluorescence, TO-PRO-1 dye, d(CAG) DNA oligo. shares compounds with rCAG RNA binder. d(CAG) DNA oligo TO-PRO-1 dye displacement. inhibition, % at 3 µM. actives 94% (n = 4,300). AID 652068, 2013;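 active = inhibition above its plate's cutoff, the mean test-well inhibition plus 3 SD, cut at about 4.8% in these data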;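 also: 0% = DNA dye mix with DMSO and 100% = 100 µM mitoxantrone; hits displace the dye from DNA and so lower well fluorescence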
# DNA CAG DR: inhibitors of DNA CAG/GTC TO-PRO-1 complex, dose response, counter-screen for rCAG RNA repeat binder project, biochemical, fluorescence, TO-PRO-1 dye; DNA CAG/GTC duplex TO-PRO-1 dye displacement fluorescence; actives 20% (n = 250); shares compounds with rCAG RNA binder; IC50, µM; in the data active = IC50 below about 10 µM
# * = called active by the depositor; · = not tested or not shown.
SMILES,rCAG RNA binder,TAAR1 antagonist,NS3 helicase inh,TAAR1 agonist,HCV core dimer,rCAG binder conf,DNA CAG counter,others
CCCCNC(=O)c1onc(CSc2ccc(C(C)C)cc2)c1C(=O)O,51*,10,30,2,9,48*,11*,
COC(=O)C[C@H]1CC[C@H]2[C@H](COc3ccc(NC(=O)c4cccs4)cc3C(=O)N2C)O1,0,·,·,·,·,·,·,
CC1=NN(c2ccc(C)c(C)c2)C(=O)C1C(c1cccc(O)c1)C1C(=O)N(c2ccc(C)c(C)c2)N=C1C (stereo not drawn),70*,2,13,7,15,78*,37*,
Cc1ccc(CNC(=O)c2ccccc2NS(=O)(=O)c2ccc(Cl)nc2)cc1,43*,-18,14,4,3,20,4,
Cc1oc(-c2ccccc2)cc1C(=O)NC(Cc1c[nH]c2ccccc12)C(=O)O (stereo not drawn),40*,-15,26,0,3,52*,18*,
CCOc1cc(/C=C2/C(=N)N3N=C(C)SC3=NC2=O)ccc1OS(=O)(=O)c1ccc(C)cc1,12,12,-7,-6,26,·,·,
CC(=O)Nc1ccc(S(=O)(=O)Nc2nc3ccccc3nc2Nc2cccc(S(N)(=O)=O)c2)cc1,52*,-20,20,2,3,37*,7.6*,
O=C(OCc1cn(Cc2ccc(Cl)cc2)nn1)N1CCCC1,-1,·,·,·,·,·,·,
N#Cc1cccc(NC(=O)OCCCN2CCC3(CCCCC3)C2=O)c1,-2,·,·,·,·,·,·,
O=c1oc(-c2ccccc2NS(=O)(=O)c2ccc3ccccc3c2)nc2ccccc12,66*,33,-17,0,18,37*,12*,
Clc1cc(Cl)cc(CN2CCN(c3ncc(Cc4ccccc4)cn3)CC2)c1,4,-40,·,0,·,·,·,
OC(c1ccccc1)(c1ccccc1)C1CCN(CCCNc2ccc(C(F)(F)F)cc2)CC1,-1,·,·,·,·,·,·,
COc1ccc(Cc2nnc(NC(=O)CSc3ccc(C)cc3)s2)cc1,3,-13,-5,8,7,·,·,
CC(=O)NCCc1nc2ccccc2n1CCCCOc1ccccc1,-8,0,0,2,·,·,·,
CC(=O)CC[C@@H]1CC[C@]2(CCCN(S(C)(=O)=O)C2)O1,3,·,·,·,·,·,·,
Cc1[nH]n(-c2ccccc2)c(=O)c1C(c1cccc([N+](=O)[O-])c1O)c1c(C)[nH]n(-c2ccccc2)c1=O,79*,9,13,8,3,46*,13*,
Cc1ccc(S(=O)(=O)N2[C@@H](c3ccccc3)C(C(=O)O)=CC[C@H]2c2ccc3c(c2)OCO3)cc1,54*,3,·,1,14,43*,11*,
CCN(CC)C(=O)CC[C@@H]1CC[C@]2(CCCN(S(C)(=O)=O)C2)O1,0,·,·,·,·,·,·,
COC(=O)c1scc(S(=O)(=O)C(C)C)c1N/N=C(\C#N)C(=O)c1ccc(Cl)cc1,51*,19,-12,10,10,61*,23*,
